SMILES strings stand for the structures. In brackets after ≈: the same amount, converted by molar mass. A value given as a limit tells only on which side of the number the result lay.

The subject of data set [1] is Human immunodeficiency virus 1. Nature of the data set: Toxicity value against wild type HIV-1 IIIB was determined. It counts as functional. The method in brief: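 MT4 cells (150 000 cells/mL) mock-infected, run in parallel with HIV-infected cultures over an identical compound concentration range. Incubated 3 days at 37 °C, 5% CO₂. Reduced expression of the […] GFP reporter serves as the toxicity marker.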

For data set [2], the system named is Human immunodeficiency virus 1. Briefly: Protease inhibitory activity against HIV-1 r13025 mutant strain was determined. It counts as functional, organism-based.
Data set [3] relates to Human immunodeficiency virus 1. Briefly: Protease inhibitory activity against HIV-1 r13034 mutant strain was determined. It counts as functional, organism-based.
Data set [4] relates to Human immunodeficiency virus 1. Briefly: Protease inhibitory activity against HIV-1 r13363 mutant strain was determined. It counts as functional, organism-based.
For data set [5], the system named is Human immunodeficiency virus 1. Briefly: Protease inhibitory activity against HIV-1 GSS004421 mutant strain was determined. It is filed as functional, organism-based.
In data set [6] the test system is Human immunodeficiency virus 1. Nature of the data set: Protease inhibitory activity against wild type HIV-1 IIIB was determined. It counts as functional, organism-based.
The species named for the next data set is Rattus norvegicus. Briefly: In vitro metabolic stability value after 30 min of incubation with liver microsomes of rat was determined. It counts as functional. To be noted: Microsome. The method in brief: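 Compound at 10 µM incubated at 37 °C with dog, human or rat liver microsomes. Residual parent compound quantified directly by LC-MS. Value is percent parent remaining after 30 min.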
Background: Liver microsomes are vesicles of endoplasmic reticulum, rich in cytochrome P450 enzymes.

Data set [7] concerns Caco-2. Briefly: In vitro increase in apparent permeability from apical to basolateral was determined in Caco-2 (human colon carcinoma) cells. It counts as functional, cell-based. The method in brief:
(§1)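 Caco-2 monolayer apparent permeability measured apical-to-basolateral and basolateral-to-apical; reported as Papp in cm/s (×10⁶).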
For orientation: Caco-2 monolayers are a common model of the intestinal barrier.

Data set [8] relates to Caco-2. Nature of the data set: In vitro increase in apparent permeability from basolateral to apical was determined in Caco-2 (human colon carcinoma) cells. It is filed as functional, cell-based. In a few lines:
as §1

Data set [9] in a line: In vitro solubility at was determined; pH=5. It is filed as ADME. The method in brief:
(§2)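 Aqueous solubility measured at pH 5 and pH 7, expressed in […].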

Data set [10] is described as follows: In vitro solubility at was determined; pH=7. It counts as ADME. The method in brief: as §2

Regarding `CC(C)CN(C[C@@H](O)[C@H](Cc1ccccc1)NC(=O)O[C@H]1CO[C@H]2OCC[C@H]21)S(=O)(=O)c1ccc2nc(N(C)CCCN3CCCC3)sc2c1`, the pCC50 in data set [1] came out at 4.58. Moreover, the pEC50 stood at 6.16 in data set [2], 7.36 in data set [3], 5.52 in [4] and 6.81 in data set [5]. In addition, the EC50 in data set [6] is 24 nM.

As to `CC(C)CN(C[C@@H](O)[C@H](Cc1ccccc1)NC(=O)O[C@H]1CO[C@H]2OCC[C@H]21)S(=O)(=O)c1ccc2ncsc2c1`, in data set [1], the pCC50 was below 4.49. For the same compound, the pEC50 worked out at 7.83 in [2], 8.11 in [3], 6.57 in data set [4] and 7.78 in data set [5]. In [6], the EC50 was 1.1 nM.

`CC(C)CN(C[C@@H](O)[C@H](Cc1ccccc1)NC(=O)OC1CCOC1)S(=O)(=O)c1ccc(N)cc1` (single isomer, unassigned) returned a pCC50 in data set [1] below 4.49. For the same compound, the pEC50 in [2] was determined as 6.43; in data set [3], 6.01; in [4], 4.95; in [5], 5.75. This compound had an EC50 in data set [6] of 43.7 nM.

The compound `COC(=O)N[C@H](C(=O)N[C@@H](Cc1ccccc1)[C@@H](O)CN(Cc1ccc(-c2ccccn2)cc1)NC(=O)[C@@H](NC(=O)OC)C(C)(C)C)C(C)(C)C` [ATAZANAVIR] came in with a pCC50 in data set [1] of 4.53. In addition, the values for the pEC50 in data set [2], in data set [4] and in [5] were 5.78, 7.23 and 7.32, respectively. Further, the EC50 in data set [6] was 15.1 nM.

In turn, `CC(C)CN(C[C@@H](O)[C@H](Cc1ccccc1)NC(=O)O[C@H]1CO[C@H]2OCC[C@H]21)S(=O)(=O)c1ccc2nc(N(C)CCCN3CCCC3)oc2c1` returned a pCC50 in data set [1] below 4.49. The pEC50 is 6.63 in data set [2], 6.34 in [3], 5.22 in [4] and 6.22 in data set [5]. Moreover, the EC50 in data set [6] is 69.2 nM.

For `CC(C)CN(C[C@@H](O)[C@H](Cc1ccccc1)NC(=O)O[C@H]1CO[C@H]2OCC[C@H]21)S(=O)(=O)c1ccc2nc(N(C)CCN3CCCC3)sc2c1`, the pCC50 in [1] is 4.52. The pEC50 in [2] was 6.5; in data set [3], 6.85; in [4], 5.64; in data set [5] it was 6.29. The half-maximal effective concentration (EC50) in data set [6] was 5.62 nM.

With `CCC[C@@]1(CCc2ccccc2)CC(O)=C([C@H](CC)c2cccc(NS(=O)(=O)c3ccc(C(F)(F)F)cn3)c2)C(=O)O1`, the pCC50 in data set [1] was below 4.49. In addition, the values for the pEC50 in [2], in data set [4] and in data set [5] were 5.74, 6.15 and 6.73, respectively. Moreover, the midpoint of the response in [6], the EC50, lay at 501 nM.

In turn, `CC(C)CN(C[C@@H](O)[C@H](Cc1ccccc1)NC(=O)O[C@H]1CO[C@H]2OCC[C@H]21)S(=O)(=O)c1ccc2nc(N)sc2c1` had a Metabolic stability in the data set filed under Rattus norvegicus of 77%. This compound also had a pCC50 in data set [1] of 4.77. Also, the pEC50 was 8.51 in data set [2], 8.42 in [3], 7.9 in data set [4] and 8.59 in data set [5]. In data set [6], this compound showed an EC50 of 9.12 nM. The apparent permeability coefficient (Papp) in the data set on Caco-2 [7] stood at 9.9 ×10⁻⁶ cm/s; with Caco-2 [8], 27.3 ×10⁻⁶ cm/s. The solubility in data set [9] and in [10] was below 10 µg/mL in each case.

Compound `CC(C)CN(C[C@@H](O)[C@H](Cc1ccccc1)NC(=O)O[C@H]1CO[C@H]2OCC[C@H]21)S(=O)(=O)c1ccc2nc(N(C)C)oc2c1` had a pCC50 in data set [1] below 4.49. Further, the pEC50 worked out at 6.66 in [2], 6.92 in data set [3], 5.38 in [4] and 6.58 in [5]. In addition, in data set [6], it took 4.17 nM to reach a half-maximal effect (EC50).

As to `CC(C)CN(C[C@@H](O)[C@H](Cc1ccccc1)NC(=O)O[C@H]1CO[C@H]2OCC[C@H]21)S(=O)(=O)c1ccc2nc(N(C)C)sc2c1`, the pCC50 in data set [1] was below 4.49. Also, the pEC50 turned out to be 7.31 in data set [2], 5.36 in [4] and 6.59 in data set [5]. The compound further had an EC50 in data set [6] of 3.47 nM.

Regarding `CC(C)(C)NC(=O)[C@@H]1CN(Cc2cccnc2)CCN1C[C@@H](O)C[C@@H](Cc1ccccc1)C(=O)N[C@H]1c2ccccc2C[C@H]1O.O`, the pCC50 in data set [1] was below 4.49. The pEC50 in data set [2] is 5.97; in data set [3], 5.9; in data set [4], 6.39; in data set [5], 6.47. Besides, the EC50 in [6] is 39.8 nM.

Turning to `CC(C)CN(C[C@@H](O)[C@H](Cc1ccccc1)NC(=O)O[C@H]1CO[C@H]2OCC[C@H]21)S(=O)(=O)c1ccc2nc(NCCN(C)C)oc2c1`, in data set [1], the negative-log CC50 (pCC50) was below 4.49. The pEC50 worked out at 6.87 in data set [2], 7.61 in data set [3], 6.7 in data set [4] and 6.81 in data set [5]. The compound further gave an EC50 in data set [6] of 81.3 nM.

In [1], `Cc1cccc(C)c1OCC(=O)N[C@@H](Cc1ccccc1)[C@@H](O)C[C@H](Cc1ccccc1)NC(=O)[C@H](C(C)C)N1CCCNC1=O` [LOPINAVIR] displayed a pCC50 of 4.95. In addition, the negative-log EC50 (pEC50) in [2] was 7.84; in [3], 6.59; in [4] it was 6.28; in data set [5], 6.02. In [6], the EC50 is 9.77 nM.

With `CC(C)c1nc(CN(C)C(=O)N[C@H](C(=O)N[C@@H](Cc2ccccc2)C[C@H](O)[C@H](Cc2ccccc2)NC(=O)OCc2cncs2)C(C)C)cs1` [RITONAVIR], in data set [1], the pCC50 is 4.53. The pEC50 in data set [2] stood at 5.99; in data set [3] it was 5.3; in [4], 4.89; in [5], 4.97. Also, in data set [6], the response was half-maximal at 64.6 nM (EC50).

`CC(C)CN(C[C@@H](O)[C@H](Cc1ccccc1)NC(=O)O[C@H]1CO[C@H]2OCC[C@H]21)S(=O)(=O)c1ccc2nc(NCCN(C)C)sc2c1`: the Metabolic stability in the data set filed under Rattus norvegicus turned out to be 19%. In [1], this compound showed a pCC50 below 4.49. Besides, the pEC50 turned out to be 7.84 in data set [2], 8.09 in [3], 7.67 in data set [4] and 7.9 in data set [5]. Further, the EC50 in data set [6] was 11.2 nM. Further, the Papp amounted to 6.1 ×10⁻⁶ cm/s with Caco-2 [7] and 26.6 ×10⁻⁶ cm/s with Caco-2 [8]. In addition, the solubility is 410 µg/mL (≈ 607 µM) in data set [9] and 40 µg/mL (≈ 59.2 µM) in [10].

`CC(C)CN(C[C@@H](O)[C@H](Cc1ccccc1)NC(=O)O[C@H]1CO[C@H]2OCC[C@H]21)S(=O)(=O)c1ccc2nc(NCCN3CCCC3)oc2c1` showed a pCC50 in data set [1] of 4.49. Further, the pEC50 worked out at 7.12 in data set [2], 7.48 in [3], 6.88 in data set [4] and 7.21 in data set [5]. In data set [6], the EC50 is 26.3 nM.

`CC(C)CN(C[C@@H](O)[C@H](Cc1ccccc1)NC(=O)O[C@H]1CO[C@H]2OCC[C@H]21)S(=O)(=O)c1ccc2nc(NCCCN(C)C)sc2c1` registered a pCC50 in data set [1] of 4.73. Moreover, the pEC50 was determined as 7.69 in [2], 8.17 in [3], 7.53 in data set [4] and 7.72 in data set [5]. This compound gave an EC50 in [6] of 57.5 nM.

In [1], `CC(C)(C)NC(=O)[C@@H]1C[C@@H]2CCCC[C@@H]2CN1C[C@@H](O)[C@H](Cc1ccccc1)NC(=O)[C@H](CC(N)=O)NC(=O)c1ccc2ccccc2n1` returned a pCC50 of 4.68. Also, the pEC50 in data set [2] turned out to be 6.83; in data set [3] it was 5.91; in [4], 7.54; in [5], 6.3. In data set [6], this compound gave an EC50 of 26.3 nM.

Take `CNc1nc2ccc(S(=O)(=O)N(CC(C)C)C[C@@H](O)[C@H](Cc3ccccc3)NC(=O)O[C@H]3CO[C@H]4OCC[C@H]43)cc2s1`: in the data set filed under Rattus norvegicus, the Metabolic stability came to 72%. Also, in data set [1], the pCC50 was below 4.49. Besides, the pEC50 in [2] came to 8.81; in data set [3], 8.81; in [4] it was 7.81; in data set [5] it was 8.59. In [6], this compound had an EC50 of 0.912 nM. The Papp came out at 19.3 ×10⁻⁶ cm/s in the data set on Caco-2 [7] and 14.2 ×10⁻⁶ cm/s with Caco-2 [8]. In addition, the solubility in data set [9] and in [10] was below 10 µg/mL each time.

Regarding `Cc1c(O)cccc1C(=O)N[C@@H](CSc1ccccc1)[C@H](O)CN1C[C@H]2CCCC[C@H]2C[C@H]1C(=O)NC(C)(C)C`, the pCC50 in data set [1] came out at 4.75. Besides, the pEC50 in data set [2] is 5.31; in data set [3], 5.9; in data set [4] it was 5.82; in data set [5] it was 6.28. The EC50 in [6] came out at 70.8 nM.

For the compound `CC(C)CN(C[C@@H](O)[C@H](Cc1ccccc1)NC(=O)O[C@H]1CO[C@H]2OCC[C@H]21)S(=O)(=O)c1ccc2nc(N(C)CCN3CCCC3)oc2c1`, the pCC50 in [1] is below 4.49. Also, the pEC50 in [2] was 6.65; in [3], 6.73; in data set [4], 5.85; in data set [5], 6.55. For the same compound, the EC50 in [6] was 33.1 nM.

For the compound `CNCCNc1nc2ccc(S(=O)(=O)N(CC(C)C)C[C@@H](O)[C@H](Cc3ccccc3)NC(=O)O[C@H]3CO[C@H]4OCC[C@H]43)cc2s1`, the pCC50 in [1] was below 4.49. The pEC50 worked out at 6.49 in data set [2], 6.43 in data set [3], 6.11 in [4] and 6.5 in data set [5]. Also, in data set [6], the EC50 is 209 nM.

For orientation: pCC50 means the negative decadic logarithm of the CC50, by convention in mol/L. A higher pCC50 goes with a small CC50. The term pEC50 denotes −log10 of the EC50, conventionally taken in molar units. A word on the EC50: it is the concentration that produces a half-maximal response. A higher EC50 goes with lower potency in that assay. The term Papp denotes the rate of passage across a membrane or cell layer, normalised by area and donor concentration. By solubility is commonly meant how much of the substance goes into solution per volume. A lower solubility goes with little dissolved substance.
